Experimental data reported in ChEMBL document CHEMBL1137660, “Molecular and biochemical characterization of the chromosome-encoded class A beta-lactamase BCL-1 from Bacillus clausii” (Antimicrob Agents Chemother, 2007).
In brackets after ≈: the same amount, converted by molar mass.

Experiments:
Format in all cases: functional
Escherichia coli [1] = assay: Antimicrobial activity against Escherichia coli BL21(DE3) by agar-dilution technique
Procedure, shortened: (§1)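 MICs by agar dilution on Mueller-Hinton agar following CLSI recommendations. E. coli DH10B clone carries EcoRI-restricted B. clausii NR DNA in pJIM2246. BL21(DE3) carries blaBCL-1 in pET9a.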

Shouchella clausii [2] = assay: Antimicrobial activity against Bacillus clausii NR expressing beta-lactamase BCL1 by agar-dilution technique in presence of beta-lactamase inhibitor clavulanic acid; procedure, shortened: as §1
Escherichia coli [3] = assay: Antimicrobial activity against Escherichia coli BL21(DE3) carrying pET9a expressing Bacillus clausii beta-lactamase BCL1 by agar-dilution technique in presence of beta-lactamase inhibitor clavulanic acid; procedure, shortened: as §1
Escherichia coli [4] = assay: Antimicrobial activity against Escherichia coli DH10B by agar-dilution technique in presence of beta-lactamase inhibitor clavulanic acid; settings: K-12 substr. DH10B; procedure, shortened: as §1
Escherichia coli [5] = assay: Antimicrobial activity against Escherichia coli DH10B by agar-dilution technique; settings: K-12 substr. DH10B; procedure, shortened: as §1
Escherichia coli [6] = assay: Antimicrobial activity against Escherichia coli DH10B carrying pJIM2246 expressing Bacillus clausii NR beta-lactamase BCL1 by agar-dilution technique in presence of beta-lactamase inhibitor clavulanic acid; settings: K-12 substr. DH10B; procedure, shortened: as §1
Shouchella clausii [7] = assay: Antimicrobial activity against Bacillus clausii ATCC 21537 by agar-dilution technique in presence of beta-lactamase inhibitor clavulanic acid; procedure, shortened: as §1
Shouchella clausii [8] = assay: Antimicrobial activity against Bacillus clausii NR expressing beta-lactamase BCL1 by agar-dilution technique
Escherichia coli [9] = assay: Antimicrobial activity against Escherichia coli BL21(DE3) by agar-dilution technique in presence of beta-lactamase inhibitor clavulanic acid; procedure, shortened: as §1
Shouchella clausii [10] = assay: Antimicrobial activity against Bacillus clausii ATCC 21537 by agar-dilution technique
Escherichia coli [11] = assay: Antimicrobial activity against Escherichia coli DH10B carrying pJIM2246 expressing Bacillus clausii NR beta-lactamase BCL1 by agar-dilution technique; settings: K-12 substr. DH10B
Escherichia coli [12] = assay: Antimicrobial activity against Escherichia coli BL21(DE3) carrying pET9a expressing Bacillus clausii beta-lactamase BCL1 by agar-dilution technique
Escherichia coli [13] = assay: Antimicrobial activity against Escherichia coli BL21(DE3) by agar-dilution technique in presence of beta-lactamase inhibitor Tazobactam; procedure, shortened: as §1
Escherichia coli [14] = assay: Antimicrobial activity against Escherichia coli DH10B carrying pJIM2246 expressing Bacillus clausii NR beta-lactamase BCL1 by agar-dilution technique in presence of beta-lactamase inhibitor Tazobactam; settings: K-12 substr. DH10B; procedure, shortened: as §1
Shouchella clausii [15] = assay: Antimicrobial activity against Bacillus clausii ATCC 21537 by agar-dilution technique in presence of beta-lactamase inhibitor Tazobactam; procedure, shortened: as §1
Escherichia coli [16] = assay: Antimicrobial activity against Escherichia coli DH10B by agar-dilution technique in presence of beta-lactamase inhibitor Tazobactam; settings: K-12 substr. DH10B; procedure, shortened: as §1
Escherichia coli [17] = assay: Antimicrobial activity against Escherichia coli BL21(DE3) carrying pET9a expressing Bacillus clausii beta-lactamase BCL1 by agar-dilution technique in presence of beta-lactamase inhibitor Tazobactam; procedure, shortened: as §1
Shouchella clausii [18] = assay: Antimicrobial activity against Bacillus clausii NR expressing beta-lactamase BCL1 by agar-dilution technique in presence of beta-lactamase inhibitor Tazobactam; procedure, shortened: as §1

Compound | MIC (Escherichia coli [1]) [µg/mL] | MIC (Escherichia coli [5]) [µg/mL] | MIC (Shouchella clausii [8]) [µg/mL] | MIC (Shouchella clausii [10]) [µg/mL] | MIC (Escherichia coli [11]) [µg/mL] | MIC (Escherichia coli [12]) [µg/mL] | other results
CO/N=C(\C(=O)N[C@@H]1C(=O)N2C(C(=O)[O-])=C(C[N+]3(C)CCCC3)CS[C@H]12)c1csc(N)n1 | 0.06 (≈ 0.125 µM) |  |  |  |  |  | 
CC1(C)S[C@@H]2[C@H](NC(=O)[C@H](N)c3ccc(O)cc3)C(=O)N2[C@H]1C(=O)O [AMOXICILLIN] | 1 (≈ 2.74 µM) | 8 (≈ 21.9 µM) | 0.5 (≈ 1.37 µM) | 1 (≈ 2.74 µM) |  |  | MIC (Shouchella clausii [2]): 0.12 µg/mL; MIC (Escherichia coli [3]): 2 µg/mL; MIC (Escherichia coli [4]): 4 µg/mL; MIC (Escherichia coli [6]): 32 µg/mL; MIC (Shouchella clausii [7]; read-out: MIC): 120 µg/mL; MIC (Escherichia coli [9]): 1 µg/mL
CO/N=C(\C(=O)N[C@@H]1C(=O)N2C(C(=O)O)=C(COC(C)=O)CS[C@H]12)c1csc(N)n1 [CEFOTAXIME] | 0.06 (≈ 0.132 µM) | 0.06 (≈ 0.132 µM) | 16 (≈ 35.1 µM) | 16 (≈ 35.1 µM) | 0.12 (≈ 0.263 µM) | 0.06 (≈ 0.132 µM) | MIC (Shouchella clausii [2]): 16 µg/mL; MIC (Escherichia coli [3]): 0.06 µg/mL; MIC (Escherichia coli [4]): 0.06 µg/mL; MIC (Escherichia coli [6]): 0.06 µg/mL; MIC (Shouchella clausii [7]): 16 µg/mL; MIC (Escherichia coli [9]): 0.06 µg/mL
CO[C@@]1(NC(=O)Cc2cccs2)C(=O)N2C(C(=O)O)=C(COC(N)=O)CS[C@@H]21 [CEFOXITIN] | 0.5 (≈ 1.17 µM) | 8 (≈ 18.7 µM) | 32 (≈ 74.9 µM) | 16 (≈ 37.4 µM) | 16 (≈ 37.4 µM) | 2 (≈ 4.68 µM) | 
CO/N=C(\C(=O)N[C@@H]1C(=O)N2C(C(=O)[O-])=C(C[n+]3cccc4c3CCC4)CS[C@H]12)c1csc(N)n1 [CEFPIROME] | 0.06 (≈ 0.117 µM) | 0.06 (≈ 0.117 µM) |  |  | 0.12 (≈ 0.233 µM) | 0.5 (≈ 0.972 µM) | MIC (Shouchella clausii [2]): 8 µg/mL; MIC (Escherichia coli [3]): 0.06 µg/mL; MIC (Escherichia coli [4]): 0.06 µg/mL; MIC (Escherichia coli [6]): 0.06 µg/mL; MIC (Shouchella clausii [7]): 8 µg/mL; MIC (Escherichia coli [9]): 0.06 µg/mL
CC(C)(O/N=C(\C(=O)N[C@@H]1C(=O)N2C(C(=O)[O-])=C(C[n+]3ccccc3)CS[C@H]12)c1csc(N)n1)C(=O)O [CEFTAZIDIME] | 0.06 (≈ 0.11 µM) | 0.12 (≈ 0.22 µM) |  |  | 0.5 (≈ 0.915 µM) | 0.12 (≈ 0.22 µM) | MIC (Escherichia coli [3]): 0.06 µg/mL; MIC (Escherichia coli [4]): 0.12 µg/mL; MIC (Escherichia coli [6]): 0.5 µg/mL; MIC (Escherichia coli [9]): 0.06 µg/mL
CO/N=C(\C(=O)N[C@@H]1C(=O)N2C(C(=O)O)=C(CSc3nc(=O)c(O)nn3C)CS[C@H]12)c1csc(N)n1 [CEFTRIAXONE] | 0.06 (≈ 0.108 µM) | 0.06 (≈ 0.108 µM) |  |  | 0.06 (≈ 0.108 µM) | 0.06 (≈ 0.108 µM) | 
CO/N=C(\C(=O)N[C@@H]1C(=O)N2C(C(=O)O)=C(COC(N)=O)CS[C@H]12)c1ccco1 [CEFUROXIME] | 0.5 (≈ 1.18 µM) | 8 (≈ 18.9 µM) |  |  | 16 (≈ 37.7 µM) | 2 (≈ 4.71 µM) | 
O=C(Cc1cccs1)N[C@@H]1C(=O)N2C(C(=O)[O-])=C(C[n+]3ccccc3)CS[C@H]12 [CEPHALORIDINE] | 0.06 (≈ 0.144 µM) | 0.12 (≈ 0.289 µM) |  |  | 0.12 (≈ 0.289 µM) | 0.06 (≈ 0.144 µM) | 
CC(=O)OCC1=C(C(=O)O)N2C(=O)[C@@H](NC(=O)Cc3cccs3)[C@H]2SC1 [CEPHALOTHIN] | 1 (≈ 2.52 µM) | 4 (≈ 10.1 µM) | 8 (≈ 20.2 µM) | 8 (≈ 20.2 µM) | 64 (≈ 161 µM) | 16 (≈ 40.4 µM) | 
C[C@@H](O)[C@H]1C(=O)N2C(C(=O)O)=C(SCCNC=N)C[C@H]12 [IMIPENEM ANHYDROUS] |  |  | 0.25 (≈ 0.835 µM) |  |  |  | 
CO[C@@]1(NC(=O)C(C(=O)O)c2ccc(O)cc2)C(=O)N2C(C(=O)O)=C(CSc3nnnn3C)CO[C@@H]21 (some centres not stated) [MOXALACTAM] | 0.25 (≈ 0.48 µM) | 0.25 (≈ 0.48 µM) | 64 (≈ 123 µM) | 0.25 (≈ 0.48 µM) | 0.25 (≈ 0.48 µM) | 0.25 (≈ 0.48 µM) | 
CC1(C)S[C@@H]2[C@H](NC(=O)Cc3ccccc3)C(=O)N2[C@H]1C(=O)O [PENICILLIN G] | 2 (≈ 5.98 µM) | 32 (≈ 95.7 µM) | 0.5 (≈ 1.5 µM) | 0.5 (≈ 1.5 µM) |  |  | 
CCN1CCN(C(=O)N[C@@H](C(=O)N[C@@H]2C(=O)N3[C@@H]2SC(C)(C)[C@@H]3C(=O)O)c2ccccc2)C(=O)C1=O [PIPERACILLIN] | 1 (≈ 1.93 µM) | 4 (≈ 7.73 µM) | 16 (≈ 30.9 µM) | 16 (≈ 30.9 µM) | 8 (≈ 15.5 µM) | 32 (≈ 61.8 µM) | MIC (Escherichia coli [13]): 0.5 µg/mL; MIC (Escherichia coli [14]): 2 µg/mL; MIC (Shouchella clausii [15]): 8 µg/mL; MIC (Escherichia coli [16]): 4 µg/mL; MIC (Escherichia coli [17]): 0.5 µg/mL; MIC (Shouchella clausii [18]): 8 µg/mL
CC1(C)S[C@@H]2[C@H](NC(=O)[C@H](C(=O)O)c3ccsc3)C(=O)N2[C@H]1C(=O)O [TICARCILLIN] | 1 (≈ 2.6 µM) | 8 (≈ 20.8 µM) | 8 (≈ 20.8 µM) | 8 (≈ 20.8 µM) |  |  | 
